For 14 compounds, MIC results are on record in ChEMBL document CHEMBL2040785, “Regioselective synthesis and antimicrobial studies of ester linked 1,4-disubstituted 1,2,3-bistriazoles” (2012).

Values after ≈ are worked out from the molar mass of the structure shown.

Common to all, as to assay type: functional
Test [1] has as its system Candida albicans. Briefly: Antifungal activity against Candida albicans MTCC 183 after 48 hrs by serial dilution method. The conditions noted are these: MTCC 183, 48 h. The method in brief:
(§1)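 Tube serial dilution MIC in Sabouraud dextrose broth. Stocks of 100 µg/ml were diluted in 1 ml sterile medium to 50–3.12 µg/ml, and each tube was inoculated with 100 µL of fungal suspension in sterile saline. Incubation at 25 ± 1 °C, 48 h for C. albicans and 120 h for A. niger. Fluconazole was the reference drug and DMSO the solvent control.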

Test [2] has as its system Aspergillus niger. Kind of test: Antifungal activity against Aspergillus niger MTCC 282 after 120 hrs by serial dilution method. Particulars: MTCC 282, 120 h. In short, it runs like this: as §1
Test [3] concerns Bacillus subtilis. Kind of test: Antibacterial activity against Bacillus subtilis MTCC 441 after 24 hrs by serial dilution method. Particulars: MTCC 441, 24 h. In short, it runs like this: (§2)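 Tube serial dilution MIC. Compounds held as 100 µg/ml stocks and serially diluted in tubes of 1 ml sterile double strength nutrient broth to 50–3.12 µg/ml. Each tube was inoculated with 100 µL of bacterial suspension in sterile saline. Incubation at 37 ± 1 °C for 24 h. Norfloxacin was the reference drug and DMSO the solvent control.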

In test [4] the test system is Escherichia coli. Kind of test: Antibacterial activity against Escherichia coli MTCC 7443 after 24 hrs by serial dilution method. The conditions noted are these: MTCC 7443, 24 h. In short, it runs like this:
as §2

For orientation: MIC means the smallest concentration in the dilution series that meets the test's criterion for growth inhibition. Low values mean inhibition by little substance, high ones a need for much substance.

Take `O=C(CC(=O)OCc1cn(Cc2ccccc2)nn1)OCc1cn(Cc2ccccc2)nn1`: the MIC in test [1] amounted to 14 µM (≈ 6.25 µg/mL); in test [2], 14 µM (≈ 6.25 µg/mL); in test [3], 28 µM (≈ 12.5 µg/mL); in test [4], 28 µM (≈ 12.5 µg/mL).
Consider `O=C(CC(=O)OCc1cn(CCc2ccccc2)nn1)OCc1cn(CCc2ccccc2)nn1`, for which the MIC in test [1], in test [2], in test [3] and in test [4] was 26.3 µM (≈ 12.5 µg/mL) each time.
Turning to `O=C(CCC(=O)OCc1cn(Cc2ccccc2)nn1)OCc1cn(Cc2ccccc2)nn1`, the MIC was 13.5 µM (≈ 6.22 µg/mL) in test [1], 27.1 µM (≈ 12.5 µg/mL) in test [2], 27.1 µM (≈ 12.5 µg/mL) in test [3] and 27.1 µM (≈ 12.5 µg/mL) in test [4].
For the compound `O=C(CCC(=O)OCc1cn(CCc2ccccc2)nn1)OCc1cn(CCc2ccccc2)nn1`, the MIC in test [1] was determined as 12.8 µM (≈ 6.25 µg/mL); in test [2], 25.6 µM (≈ 12.5 µg/mL); in test [3] it was 25.6 µM (≈ 12.5 µg/mL); in test [4] it was 12.8 µM (≈ 6.25 µg/mL).
Regarding `O=C(CCCC(=O)OCc1cn(Cc2ccccc2)nn1)OCc1cn(Cc2ccccc2)nn1`, the MIC in test [1] was 13.5 µM (≈ 6.41 µg/mL); in test [2] it was 26.3 µM (≈ 12.5 µg/mL); in test [3] it was 26.3 µM (≈ 12.5 µg/mL); in test [4], 26.3 µM (≈ 12.5 µg/mL).
`O=C(CCCC(=O)OCc1cn(CCc2ccccc2)nn1)OCc1cn(CCc2ccccc2)nn1`: the minimal inhibitory concentration (MIC) in test [1], in test [2], in test [3] and in test [4] was 24.9 µM (≈ 12.5 µg/mL) in each case.
As for `O=C(CCCCC(=O)OCc1cn(Cc2ccccc2)nn1)OCc1cn(Cc2ccccc2)nn1`, the minimal inhibitory concentration (MIC) in test [1] was 12.8 µM (≈ 6.25 µg/mL); in test [2] it was 12.8 µM (≈ 6.25 µg/mL); in test [3] it was 25.6 µM (≈ 12.5 µg/mL); in test [4], 12.8 µM (≈ 6.25 µg/mL).
For the compound `O=C(CCCCC(=O)OCc1cn(CCc2ccccc2)nn1)OCc1cn(CCc2ccccc2)nn1`, the minimum inhibitory concentration (MIC) was 12.1 µM (≈ 6.25 µg/mL) in test [1], 24.2 µM (≈ 12.5 µg/mL) in test [2], 24.2 µM (≈ 12.5 µg/mL) in test [3] and 24.2 µM (≈ 12.5 µg/mL) in test [4].
`O=C(OCc1cn(Cc2ccccc2)nn1)c1cccc(C(=O)OCc2cn(Cc3ccccc3)nn2)n1`: the MIC was determined as 12.3 µM (≈ 6.27 µg/mL) in test [1], 24.6 µM (≈ 12.5 µg/mL) in test [2], 12.3 µM (≈ 6.27 µg/mL) in test [3] and 12.3 µM (≈ 6.27 µg/mL) in test [4].
On to `O=C(OCc1cn(CCc2ccccc2)nn1)c1cccc(C(=O)OCc2cn(CCc3ccccc3)nn2)n1`, for which the MIC in test [1], in test [2], in test [3] and in test [4] was 23.3 µM (≈ 12.5 µg/mL) throughout.
As to `O=C(OCc1cn(CCc2ccccc2)nn1)c1cccc(C(=O)OCc2cn(CCc3ccccc3)nn2)c1`, the MIC in test [1], in test [2], in test [3] and in test [4] was 23.3 µM (≈ 12.5 µg/mL) each time.
`O=C(OCc1cn(CCc2ccccc2)nn1)c1ccc(C(=O)OCc2cn(CCc3ccccc3)nn2)cc1`: the MIC in test [1], in test [2], in test [3] and in test [4] was 23.3 µM (≈ 12.5 µg/mL) throughout.
`OC(Cn1cncn1)(Cn1cncn1)c1ccc(F)cc1F` [FLUCONAZOLE]: the MIC in test [1] and in test [2] was 10.2 µM (≈ 3.12 µg/mL) in each case.
In the case of `CCn1cc(C(=O)O)c(=O)c2cc(F)c(N3CCNCC3)cc21` [NORFLOXACIN], the MIC in test [3] and in test [4] was 9.8 µM (≈ 3.13 µg/mL) throughout.
